Data on 2 molecules can be found in ChEMBL document CHEMBL1133513, “Synthesis and biological activity of novel 5-fluoro-2'-deoxyuridine phosphoramidate prodrugs” (J Med Chem, 2000).

Holding throughout (type): functional, cell-based
The test system of assay [1] is L1210. As to the kind of experiment: Growth inhibition in L1210 mouse Leukemia cells for a treatment time of 48 hr. To be noted: L1210, 48 h. The essentials:
(§1)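 L1210 cells in exponential growth, 3–6 × 10^4/mL in Fischer's medium with 10% horse serum, 1% glutamine, 1% antibiotic–antimycotic. Drug added from ethanol dilutions (50 μL per 10 mL), exposure 2, 8, 24 or 48 h. Cells then spun down, resuspended in drug-free medium, counted 48 h after treatment start. IC50 read from percent-of-control count versus concentration plots.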

In assay [2] the test system is L1210. The assay is described as follows: Growth inhibition in L1210 mouse Leukemia cells for a treatment time of 24 hr. To be noted: L1210, 24 h. The essentials:
as §1

Assay [3] concerns L1210. As to the kind of experiment: Growth inhibition in L1210 mouse Leukemia cells for a treatment time of 2 hr. To be noted: L1210, 2 h. The essentials: as §1
Assay [4] relates to L1210. The assay is described as follows: Growth inhibition in L1210 mouse Leukemia cells for a treatment time of 8 hr. The following applies: L1210, 8 h. An outline of the steps:
as §1

Broadly, the IC50 is the concentration that inhibits the measured activity by half. Read a low IC50 as inhibition by little substance. As to `O=c1[nH]cc(F)c(=O)[nH]1` [FLUOROURACIL], in the assay on L1210 [1], the half-inhibitory concentration (IC50) was found to be 125 nM.

Regarding `CN(CCBr)P(=O)(NCC1OC(n2cc(F)c(=O)[nH]c2=O)CC1O)OCc1ccc([N+](=O)[O-])o1` (stereo not given), the concentration for half-maximal inhibition (IC50) came to 108 nM in the assay on L1210 [2], 1100 nM with L1210 [3], 34 nM in the assay with L1210 [1] and 504 nM in the assay on L1210 [4].
